For test [1], the target named is T1, Leukotriene B4 receptor 1 (Homo sapiens, UniProt Q15722). In words: Binding affinity for Leukotriene B4 (LTB4) receptor. The procedure, abridged:
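Human blood neutrophils (dextran sedimentation, Ficoll-paque, hypotonic lysis without BSA), 4 × 10⁶ cells with 0.6 nM [³H]LTB₄ ± test compound in 1 mL HBSS, 0 °C for 45 min; 30 μM NDGA present in some assays. Glass-fibre filtration with ice-cold HBSS washes.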

Another test deals with Leukotriene B4 receptor (Homo sapiens, UniProt Q9NPC1+Q15722). In words: Inhibition of Leukotriene B4 (LTB4) induced chemotaxis. It is filed as functional.
The species named for test [2] is Homo sapiens. The experiment in a line: Tested for the ability to inhibit Leukotriene B4 (LTB4) induced degranulation. It is filed as functional, organism-based. The essentials: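 Human neutrophils (3 × 10⁶ in 1 mL HBSS) pretreated with 5 μg cytochalasin B for 5 min at 37 °C, then with test compound for 7 min, then stimulated with 5 × 10⁻⁸ M LTB₄ for 2 min. MPO in pellet and supernatant read spectrophotometrically (o-dianisidine/peroxide). Release is expressed as percent of total MPO after subtracting basal.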

Test [3] addresses T1, Leukotriene B4 receptor 1. The experiment in a line: Binding affinity towards Leukotriene B4 (LTB4) Receptor. Experiment conducted in the absence of NDGA. The essentials:
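Human neutrophils isolated with dextran sedimentation, Ficoll-paque and BSA-free hypotonic lysis. 4 × 10⁶ cells incubated with 0.6 nM [³H]LTB₄ ± test compound in 1 mL HBSS at 0 °C for 45 min, no NDGA. Bound ligand separated by glass-fibre filtration. Specific binding is total minus binding not displaced by 0.1 μM unlabeled LTB₄.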

The species named for test [4] is Homo sapiens. The experiment in a line: Tested for the ability to inhibit Leukotriene B4 (LTB4) induced chemotaxis. Test compound added to upper and lower wells. It is filed as functional, organism-based. The procedure, abridged:
(§1)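 Test compound is placed in both upper and lower wells. After 90 min at 37 °C, migrated cells in the lower well are Coulter-counted. Inhibition is computed after subtracting the HBSS random-migration mean.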

The subject of test [5] is Cavia porcellus. The experiment in a line: In vivo guinea pig (oral) SCOA-induced colitis activity of the compound.
Test [6] concerns Cavia porcellus. The experiment in a line: In vivo activity for topical application using LTB4-induced […] intradermal chemotaxis assay. It is filed as functional.
Test [7] relates to Cavia porcellus. In words: In vivo activity for intravenous administration using LTB4-induced guinea pig intradermal chemotaxis assay.
The subject of test [8] is Mus musculus. In words: In vivo murine (intracolonic) SCOA-induced colitis activity of the compound. The format is functional. The procedure, abridged: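 Mouse colitis induced under light anesthesia by a single intrarectal enema of 3% acetic acid. Test compound given intrarectally 1 h before and 1 h after instillation. Colonic MPO assessed at 24 h. ED50 is in mg/kg.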

Test [9] is filed under the species Homo sapiens. The experiment in a line: Tested for the ability to inhibit Leukotriene B4 (LTB4) induced chemotaxis. (Test compound added to upper and lower wells). It is filed as functional, organism-based. The essentials: as §1
For test [10], the system named is Cavia porcellus. The experiment in a line: In vivo activity for oral administration using LTB4-induced guinea pig intradermal chemotaxis assay.
Test [11] relates to Cavia porcellus. The experiment in a line: In vivo […] (oral) SCOA-induced colitis activity of the compound. It is filed as functional. The procedure, abridged: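 Guinea pig colitis induced under light anesthesia by a single intrarectal enema of 4% acetic acid. Oral dosing 30 min before induction. Colonic MPO activity measured after 24 h. ED50 is in mg/kg.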
In test [12] the test system is Mus musculus. The experiment in a line: Compound measured by topical application using Murine epidermal inflammation assay. It is filed as functional. The essentials: (§2)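 PMA (25 μg) in acetone applied to the dorsal surface of one mouse ear, with vehicle on the other ear. Test compound applied topically with the PMA in acetone. At 18 h, ears were removed and weighed. Edema is weight gain versus the contralateral ear, and MPO was also assayed. ED50 is in mg.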

Test [13] concerns Canis lupus familiaris. The experiment in a line: In vivo activity for oral administration using LTB4-induced canine intradermal chemotaxis assay.
Test [14] is filed under the species Homo sapiens. In words: Inhibition of fMLP-induced degranulation in the PMN degranulation assay. It is filed as functional, organism-based.
The species entered for test [15] is Homo sapiens. In words: Inhibition of 12-(R)-hydroxyeicosatetraenoic acid (HETE)-induced chemotaxis. It is filed as functional, organism-based.
The species named for test [16] is Homo sapiens. In words: Tested for the ability to inhibit Leukotriene B4 (LTB4) induced chemotaxis. (Test compound added to upper and lower wells.). The format is functional, organism-based. The essentials:
as §1

Test [17] is filed under the species Homo sapiens. In words: Inhibition of fMLP-induced chemotaxis. The format is functional, organism-based.
The subject of test [18] is HL-60. In words: Inhibitory activity against LTB4 production in HL60s. It is filed as functional, cell-based. To be noted: Homo sapiens.
Test [19] relates to Canis lupus familiaris. The experiment in a line: In vivo activity for intravenous administration using LTB4-induced canine intradermal chemotaxis assay.
Test [20] relates to Mus musculus. In words: In vivo murine epidermal inflammation for topical application. It is filed as functional. The procedure, abridged: as §2
The species entered for test [21] is Homo sapiens. The experiment in a line: Potency against LTB4-induced eosinophil chemotaxis. It is filed as functional, organism-based.
The species named for test [22] is Homo sapiens. The experiment in a line: Potency against LTB4 binding to its receptor on eosinophils. It is filed as functional, organism-based.
The subject of test [23] is HL-60. In words: Inhibitory activity against PGE-2 production in HL60s. To be noted: Homo sapiens. It is filed as functional, cell-based.
The species entered for test [24] is Homo sapiens. The experiment in a line: Inhibitory activity against HETE-induced chemotaxis. The format is functional, organism-based.
The species named for test [25] is Homo sapiens. The experiment in a line: Inhibitory activity against LTB4 production in PMNs. It is filed as functional, organism-based.

Bounds are passed on as bounds.

Broadly, the IC50 is the concentration that inhibits the measured activity by half. Higher therefore signals weaker potency.

T1 sequence (Q15722 whole entry): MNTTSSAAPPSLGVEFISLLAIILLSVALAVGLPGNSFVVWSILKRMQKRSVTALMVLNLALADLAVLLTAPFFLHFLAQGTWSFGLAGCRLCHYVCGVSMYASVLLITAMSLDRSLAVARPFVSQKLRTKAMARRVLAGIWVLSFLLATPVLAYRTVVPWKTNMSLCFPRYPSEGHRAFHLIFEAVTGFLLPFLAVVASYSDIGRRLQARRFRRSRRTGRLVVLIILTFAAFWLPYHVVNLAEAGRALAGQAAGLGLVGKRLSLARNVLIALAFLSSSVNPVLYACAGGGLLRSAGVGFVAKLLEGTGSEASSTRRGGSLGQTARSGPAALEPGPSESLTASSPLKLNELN

For `CCCc1c(OCCCOc2ccc(-c3ccno3)c(OC)c2CCC)ccc2c1OC(C(=O)O)CC2` (stereo not given), the values for the IC50 (in [1]; on Leukotriene B4 receptor) were 770 nM and 1600 nM, respectively.

For `CCCc1c(OCCCOc2ccc(-c3csc(SCc4ccccc4)n3)c(OC)c2CCC)ccc2c1OC(C(=O)O)CC2` (stereo not given), the results for the 50% inhibitory concentration (IC50) (in test [1]; on Leukotriene B4 receptor) were 5800 nM and more than 10000 nM, respectively.

Turning to `CCCc1c(OCCCOc2ccc(C(N)=O)c(OC)c2CCC)ccc2c1OC(C(=O)O)CC2` (stereo not given), the half-maximal inhibitory concentration (IC50) in the test listed under Homo sapiens [2] (Homo sapiens) is 920 nM; in [1], 140 nM; at Leukotriene B4 receptor, 350 nM.

Take `CCCc1c(OCCCOc2ccc(-c3cscn3)c(OC)c2CC2CC2)ccc2c1OC(CCC(=O)O)CC2` (stereo not given): the half-maximal inhibitory concentration (IC50) in test [3] was determined as 12.3 nM; in the test listed under Homo sapiens [4], 49 nM; in the test filed under Homo sapiens [2] (Homo sapiens), 7 nM.

With `CCCc1c(OCCCOc2ccc(-c3cscn3)c(OC)c2CCC)ccc2c1OC(CCC(=O)O)CC2` (stereo not given), the 50% inhibitory concentration (IC50) in the test listed under Homo sapiens [2] (Homo sapiens) worked out at 70 nM; in [1], 26 nM; against Leukotriene B4 receptor, 1540 nM.

For the compound `CCCc1c(OCCCOc2ccc(-c3cscn3)c(OC)c2CCC)ccc2c1OC(C(=O)O)CC2` (stereo not given), the results for the IC50 (in the test listed under Homo sapiens [2] (Homo sapiens); in test [1]; at Leukotriene B4 receptor) were 90 nM, 93 nM and 287 nM, respectively.

For `CCCc1c(OCCCOc2ccc(C(C)=O)c(OC)c2CCC)ccc2c1OC(C(=O)O)CC2` (stereo not given) [SC-41390], the ED50 is 20 mg/kg with Cavia porcellus [5]; 340 ng in the test with Cavia porcellus [6]; 0.5 mg/kg in the test with Cavia porcellus [7]; 28 mg/kg with Mus musculus [8] (Mus musculus, read-out: ED50); 1.7 mg/kg in the test with Cavia porcellus [10]. Besides, the concentration for half-maximal inhibition (IC50) in the test filed under Homo sapiens [9] was 832 nM; in the test listed under Homo sapiens [2] (Homo sapiens), 920 nM.

Turning to `CCCc1c(OCCCOc2ccc(-c3cscn3)c(OC)c2CC2CC2)ccc2c1OC(C(=O)O)CC2` (stereo in doubt; -/-35), the ED50 turned out to be 98 ng in the test with Cavia porcellus [6], 11.7 mg/kg in the test with Mus musculus [8], 5.9 mg/kg with Cavia porcellus [11] and 0.98 mg in the test with Mus musculus [12]. Besides, it took 79 nM to reach half-maximal inhibition in the test listed under Homo sapiens [2] (IC50).

With `CCCc1c(OCCCOc2ccc(-c3cocn3)c(OC)c2CCC)ccc2c1OC(C(=O)O)CC2` (stereo not given), the IC50 in the test listed under Homo sapiens [2] (Homo sapiens) is 230 nM; in [1] it was 100 nM; on Leukotriene B4 receptor it was 430 nM.

As to `CCCc1c(OCCCOc2ccc(-c3c[nH]c(SCc4ccccc4)n3)c(OC)c2CCC)ccc2c1OC(C(=O)O)CC2` (stereo not given), the concentration for half-maximal inhibition (IC50) was 750 nM in [3] and 430 nM in the test listed under Homo sapiens [4].

For `CCCc1c(OCCCOc2ccc(-c3cc[nH]n3)c(OC)c2CCC)ccc2c1OC(C(=O)O)CC2` (stereo not given), the half-maximal inhibitory concentration (IC50) in test [1] was 610 nM; against Leukotriene B4 receptor, 1200 nM.

For the compound `CCCc1c(OCCCOc2ccc(-c3coc(C)n3)c(OC)c2CCC)ccc2c1OC(C(=O)O)CC2` (stereo not given), the IC50 in test [1] was 1100 nM; against Leukotriene B4 receptor, more than 10000 nM.

Take `C=CCc1c(OCCCOc2ccc3c(c2CCC)OC(C(=O)O)CC3)ccc(-c2cscn2)c1OC` (stereo not given): the figures for the half-maximal inhibitory concentration (IC50) (in the test listed under Homo sapiens [2] (Homo sapiens); in [1]; on Leukotriene B4 receptor) were 23 nM, 25 nM and 110 nM, respectively.

In the case of `CCCc1c(OCCCOc2ccc(-c3c[nH]cn3)c(OC)c2CCC)ccc2c1OC(C(=O)O)CC2` (stereo not given), the concentration for half-maximal inhibition (IC50) was determined as 520 nM in [1] and 1200 nM against Leukotriene B4 receptor.

As for `CCCc1c(OCCCOc2ccc(-c3csc(N)n3)c(OC)c2CCC)ccc2c1OC(C(=O)O)CC2` (stereo not given), the 50% inhibitory concentration (IC50) in [1] turned out to be 320 nM; against Leukotriene B4 receptor, 1500 nM.

Consider `CCCc1c(OCCCOc2ccc(-c3csc(SC)n3)c(OC)c2CCC)ccc2c1OC(C(=O)O)CC2` (stereo not given), for which the 50% inhibitory concentration (IC50) in [1] is 2800 nM; against Leukotriene B4 receptor it was 18600 nM.

For the compound `CCCc1c(OCCCOc2ccc(-c3cscn3)c(OC)c2CC2CC2)cccc1OCC(=O)O`, the values for the IC50 (in test [3]; in the test filed under Homo sapiens [4]; in the test filed under Homo sapiens [2] (Homo sapiens)) were 15.5 nM, 360 nM and 220 nM, respectively.

Turning to `CCCc1c(OCCCOc2ccc(-c3csc(S)n3)c(OC)c2CCC)ccc2c1OC(C(=O)O)CC2` (stereo not given), the figures for the half-maximal inhibitory concentration (IC50) (in the test filed under Homo sapiens [2] (Homo sapiens); in test [1]; against Leukotriene B4 receptor) were 1200 nM, 890 nM and 520 nM, respectively.

On to `CCCc1c(OCCCOc2ccc(-c3cscn3)c(OC)c2CC2CC2)ccc2c1OC(C(=O)O)CC2` (racemic), for which the ED50 turned out to be 18 ng with Cavia porcellus [6]; 0.2 mg/kg in the test with Canis lupus familiaris [13]; 7.1 mg/kg in the test on Mus musculus [8] (Mus musculus, read-out: ED50); 2.3 mg/kg in the test with Cavia porcellus [11]. Besides, the IC50 in the test filed under Homo sapiens [14] is 5900 nM; in the test filed under Homo sapiens [15] it was 106 nM; in the test filed under Homo sapiens [2] (Homo sapiens) it was 48 nM; in the test filed under Homo sapiens [16] (Homo sapiens) it was 67 nM; in the test filed under Homo sapiens [17] it was 1410 nM.

Take `CCCc1c(OCCCOc2ccc(-c3c[nH]nn3)c(OC)c2CCC)ccc2c1OC(C(=O)O)CC2` (stereo not given): the values for the IC50 (in test [3]; in the test filed under Homo sapiens [4]; in the test listed under Homo sapiens [2] (Homo sapiens)) were 5.2 nM, 88 nM and 130 nM, respectively.

As to `CCCc1c(OCCCOc2ccc(-c3csc(OC)n3)c(OC)c2CCC)ccc2c1OC(C(=O)O)CC2` (stereo not given), the values for the IC50 (in [1]; at Leukotriene B4 receptor) were 1150 nM and more than 10000 nM, respectively.

As for `CCCc1c(OCCCOc2ccc(-c3cscn3)c(OC)c2CC2CC2)ccc2c1OC(C(=O)O)CC2` (stereo in doubt; 35), the IC50 with HL-60 [18] was determined as 660 nM; in the test listed under Homo sapiens [21] it was 9 nM; in the test filed under Homo sapiens [22], 2.6 nM; in the test filed under Homo sapiens [2] it was 57 nM; in the test on HL-60 [23] it was 928 nM; in the test filed under Homo sapiens [24], 106 nM. Further, the results for the half-maximal inhibitory concentration (IC50) in the test filed under Homo sapiens [16] and in the test filed under Homo sapiens [25] were 89 nM and 520 nM, respectively. Also, the ED50 in the test with Canis lupus familiaris [19] was 0.02 mg/kg; with Cavia porcellus [6], 70 ng; in the test with Canis lupus familiaris [13], 0.74 mg/kg; in the test with Mus musculus [8], 12 mg/kg; in the test on Mus musculus [20] it was 0.8 mg; in the test on Cavia porcellus [11], 3.4 mg/kg.

Source of the values: ChEMBL document CHEMBL1128264, “Second-generation leukotriene B4 receptor antagonists related to SC-41930: heterocyclic replacement of the methyl ketone pharmacophore” (J Med Chem, 1995).
